Bioassay records (PubChem BioAssay)
Sampled rows, rich in hits. Any-hit rate of the full collection: about 2.6%.
SENP7 inh: inhibitors of human SENP7 protease; AID 434973; inhibition, % at 5 µM; recombinant SENP7, Z-RLRGG-aminoluciferin luminescence, 40 min; actives 1.5% (n = 330,000);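 active means inhibition above about 50% at the single test dose, limit read from the data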;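 further: plate controls were DMSO with enzyme for no effect and no enzyme buffer wells for full effect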
Target sequence (Q9BQF6 706-1050 limits assumed): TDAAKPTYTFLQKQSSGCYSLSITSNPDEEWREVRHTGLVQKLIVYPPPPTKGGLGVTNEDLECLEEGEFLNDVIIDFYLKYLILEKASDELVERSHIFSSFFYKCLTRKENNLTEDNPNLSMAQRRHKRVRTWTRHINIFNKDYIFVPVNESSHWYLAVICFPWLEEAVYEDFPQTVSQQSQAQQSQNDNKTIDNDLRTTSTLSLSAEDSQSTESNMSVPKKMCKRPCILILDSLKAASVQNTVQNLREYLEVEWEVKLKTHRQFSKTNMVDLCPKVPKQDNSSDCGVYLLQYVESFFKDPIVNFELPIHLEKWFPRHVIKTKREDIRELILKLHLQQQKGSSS
SENP8 block-1: SENP8 protease inhibition; Q96LD8; purified SENP8, Z-RLRGG-aminoluciferin cleavage, luminescence; inhibition, % at 10 µM; actives 1.2% (n = 330,000); in the data active means inhibition above about 50%
Target sequence (Q96LD8 whole entry, looked up): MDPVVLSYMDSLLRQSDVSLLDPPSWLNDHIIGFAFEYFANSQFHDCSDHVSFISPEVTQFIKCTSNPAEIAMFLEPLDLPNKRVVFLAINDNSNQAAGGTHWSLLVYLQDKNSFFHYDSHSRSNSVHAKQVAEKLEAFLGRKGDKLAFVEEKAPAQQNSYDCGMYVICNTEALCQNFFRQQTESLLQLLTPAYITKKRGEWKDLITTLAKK
SENP1 inh: SENP1 (human) catalytic domain inhibition; actives 0.21% (n = 360,000); recombinant SENP1 catalytic domain, CyPet-SUMO1-YPet FRET cleavage; AID 624204; inhibition, % at 10 µM;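 active means inhibition at least 30% at 10 µM, raw YFP signal under a set limit, fluorescence ratio 0.5 to 1.5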;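 further: 0% = enzyme with DMSO and 100% = no enzyme wells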
Target sequence (Q9P0U3 419-644 limits assumed): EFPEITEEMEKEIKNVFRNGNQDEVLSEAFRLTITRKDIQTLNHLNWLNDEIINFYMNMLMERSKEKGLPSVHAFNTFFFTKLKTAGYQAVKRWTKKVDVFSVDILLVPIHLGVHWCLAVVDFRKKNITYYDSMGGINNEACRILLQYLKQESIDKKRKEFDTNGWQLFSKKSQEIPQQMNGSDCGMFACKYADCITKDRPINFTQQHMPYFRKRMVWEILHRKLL
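Assay system: hSENP1 catalytic domain, recombinant. Amount: SENP1 enzyme, 20 pM final. Schedule: 50 min reaction, RT, dark. Technique: FRET, CFP and YFP emission. Control set: no-enzyme wells low, DMSO-plus-enzyme wells high control.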
SENP8 block-2: blocks human SENP8 cleavage of Nedd8 substrate. Q96LD8. recombinant SENP8, Nedd8 substrate fluorescence. inhibition, % at 20 µM. actives 0.64% (n = 360,000); in the data active means inhibition mostly above about 40%, no sharp cut-off; inactive means mostly below about 27%
SENP6 block: inhibitors of human SENP6 protease; Q9GZR1; inhibition, % at 10 µM; actives 1.8% (n = 330,000); AID 2599; Recombinant SENP6 catalytic domain, aminoluciferin luminescence;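 active means inhibition above about 50% at the single tested dose, limit read from the data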;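 further: plate controls were DMSO wells with enzyme for no effect and DMSO wells lacking enzyme for full effect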
UCH37 DUB inh: human UCH37 deubiquitinating enzyme inhibition | Q9Y5K5 | inhibition, % (no concentration beside the values) | actives 0.33% (n = 330,000) | purified proteasome/UCH37, Ub-AMC cleavage fluorescence | AID 588478;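 active means mean inhibition over replicate wells above about 20%, limit read from the data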;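 further: 0% = compound-free wells with enzyme and 100% = wells lacking proteasome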
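Material: Human UCH37 enzyme supplied as purified proteasome complex | Schedule: 30 min compound-proteasome preincubation then 25 min substrate reaction, room temperature | Detection: AMC fluorescence from Ub-AMC cleavage, excitation 355 nm, emission 460 nm | Benchmarks: Wells without proteasome as full block, compound-free enzyme plus substrate as uninhibited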
SENP8 conf: confirmation of human SENP8 protease inhibitors; shares compounds with SENP8 block-2; purified SENP8, Nedd8-AMC/pro-Nedd8 cleavage fluorescence, 30 min; inhibition, % at 25 µM; actives 15% (n = 1,400); AID 624319; in the data active means inhibition mostly above about 39%, no sharp cut-off; inactive means mostly below about 34%
* = called active by the depositor; i = inactive; nt = not tested or not shown.

SMILES | SENP7 inh | SENP8 block-1 | SENP1 inh | SENP8 block-2 | SENP6 block | UCH37 DUB inh | SENP8 conf
Cc1ccc(-c2cn(-c3ccccc3)c3[n+]2CCCS3)cc1 | -5.7 | -7.4 | -1.4 | 31.3 | -23.9 | 4.2 | nt
Fc1ccc(C=NNc2cccc(F)c2)cc1 | nt | nt | nt | nt | nt | 1.6 | nt
Nc1ncc([N+](=O)[O-])c(Oc2ccccc2F)n1 | -2.8 | -0.5 | 1.1 | 49.0* | -45.9 | 7.8 | 9.5
CN1CCC2(CC1)N=C(c1ccc(F)cc1)C(=S)N2C(=O)c1ccccc1 | 1.9 | 0.3 | 0.2 | 55.2* | 18.5 | 8.7 | 39.4*
Cc1ccc(NC(=O)COC(=O)c2ccc3c(c2)OCCO3)cc1 | -1.5 | -1.8 | 1.9 | 7.2 | -1.0 | 3.5 | nt
N#Cc1c(N2CCN(c3ccc(F)cc3)CC2)nc(N)c2c(N)nc3c(c12)CC(=O)N3C1CC1 | nt | nt | -22.8 | -328.5 | nt | -14.6 | nt
Nc1ccccc1O | 9.1 | 4.3 | 17.4 | 58.3* | 12.6 | 2.8 | 12.9
N#CC1=C(N)Oc2n[nH]c(-c3cccs3)c2C1c1cccs1 (stereo not drawn) | 23.9 | 10.8 | -1.3 | 59.4* | 33.3 | 5.6 | 15.0
Fc1ccc2cc(-c3cccnc3)ncc2c1 | 5.2 | 5.3 | -0.5 | -18.2 | -7.1 | -23.0 | nt
COc1ccc(Br)cc1C1CC(=O)N2CN(C)CSC2=C1C#N (stereo not drawn) | 15.7 | 1.3 | -19.5 | 65.1* | -1.7 | -0.9 | 0.7
C=CCn1ccc2c([N+](=O)[O-])cccc2c1=O | 4.8 | -8.9 | 2.0 | 7.0 | 0.2 | 4.3 | nt
Cc1nonc1C(=O)NN=Cc1ccc(O)cc1O | nt | nt | nt | nt | nt | 7.0 | nt
Cc1ccc(S(=O)(=O)N2CCOCC2)cc1C(=O)OCC(=O)N1CCc2ccccc2C1 | nt | nt | 1.0 | 51.1* | nt | 0.7 | 37.0
CCOc1cccc(C(=O)NN=Cc2coc3ccccc3c2=O)c1 | nt | nt | nt | nt | nt | -24.1 | nt
COc1cc(NC(=O)c2ccc([N+](=O)[O-])o2)ccc1NC(=O)c1ccco1 | 7.3 | 2.6 | 0.8 | 43.6* | 6.5 | 7.2 | 16.1
COC(=O)NN=Cc1cc(Cl)cc(Cl)c1OCc1ccccc1F | nt | nt | nt | nt | nt | 5.6 | nt
CCOCCCNC(=O)C1CCCN(S(=O)(=O)CC)C1 (stereo not drawn) | -0.9 | -2.4 | 0.9 | 45.5* | -0.2 | -0.2 | -4.0
O=C(O)CCNc1ccc(NCCC(=O)O)c2c1C(=O)c1ccccc1C2=O | 12.2 | 19.8 | -21.1 | 23.2 | 4.5 | nt | nt
CNC(=S)NN=Cc1ccc2c(c1)OCCO2 | nt | nt | nt | nt | nt | 3.0 | nt
CN(Cc1c(C(=O)NN=Cc2cccc(F)c2)nnn1-c1nonc1N)C1CCCCC1 | nt | nt | nt | nt | nt | 6.7 | nt
NC(=NOC(=O)c1ccc(Cl)cc1)c1nonc1N | nt | nt | nt | nt | nt | 2.2 | nt
COc1ccc(S(=O)(=O)N2CCC(C(=O)N3CCN(c4ccccc4OC)CC3)CC2)cc1 | -3.8 | 0.4 | -2.4 | 42.6* | -1.6 | 0.0 | 3.6
CC(NC(=O)c1ccc(Cn2cc([N+](=O)[O-])cn2)o1)c1ccccc1 (stereo not drawn) | 6.3 | 3.3 | 0.9 | 49.6* | 0.9 | 3.2 | 15.6
CCOC(=O)N1CCN(C(=O)c2cc3c(s2)-c2ccccc2OC3)CC1 | -0.9 | -0.7 | -3.0 | -436.7 | -13.0 | i | nt
CS(=O)(=O)N(CC(=O)NCC1CCCO1)c1ccc(F)c(Cl)c1 (stereo not drawn) | -12.3 | -6.3 | 1.4 | 51.2* | -9.3 | 1.2 | 7.2
SMILES | SENP7 inh | SENP8 block-1 | SENP1 inh | SENP8 block-2 | SENP6 block | UCH37 DUB inh | SENP8 conf
CCOC(=O)c1nn(-c2ccc3c(c2)OCCO3)cc1O | 27.7 | 20.4 | 0.6 | -370.1 | 1.8 | -34.1 | nt
Cc1cc(-c2csc(N)n2)c(C)n1C | 8.7 | 6.1 | 7.4 | 43.1* | 0.5 | -1.3 | 15.8
COc1ccc(Nc2nc(N)nc(CN3CCc4ccccc4C3)n2)cc1 | 6.1 | 7.4 | -3.1 | 43.6* | 6.0 | 6.1 | 28.5
CC1=C(C#N)C(C=NOCc2ccc(F)cc2Cl)CC(=O)N1 (stereo not drawn) | nt | nt | nt | nt | nt | -20.6 | nt
O=C1c2cccnc2C(=O)N1CO | -4.5 | -0.1 | 2.8 | 30.9 | 0.8 | -0.1 | nt
CC(CC(=O)Nc1cccc(Cl)c1Cl)=NNC(=O)C(=O)NC1CCCCC1 | nt | nt | nt | nt | nt | 2.8 | nt
O=C(COC(=O)c1ccc(Br)o1)NCc1ccc(F)cc1 | -3.7 | -1.9 | 0.5 | 5.7 | -9.2 | 2.0 | nt
CCN(CC)C(=O)COc1ccc(C(C)=NNC(=O)c2ccccc2O)cc1 | nt | nt | nt | nt | nt | 5.0 | nt
COc1cc(OC)c(C=NNC(=O)c2ccc(Cn3nc([N+](=O)[O-])cc3C)cc2)c(OC)c1 | nt | nt | nt | nt | nt | 3.4 | nt
COc1cc(C=NNC(=O)COc2ccc([N+](=O)[O-])cc2)ccc1OCC(=O)N1CCOCC1 | nt | nt | nt | nt | nt | 0.5 | nt
Cc1[nH][nH]c(=O)c1C(c1ccc(Br)cc1)c1c(C)[nH][nH]c1=O | 1.0 | -0.2 | 1.2 | 25.6 | 20.4 | 8.7 | nt
CSc1ccc(C=Nn2nnnc2N)cc1 | nt | nt | nt | nt | nt | -84.7 | nt
c1nc2ccc(Cc3ccc4nc[nH]c4c3)cc2[nH]1 | 1.5 | 3.3 | 2.3 | 16.0 | 9.0 | 1.6 | nt
COc1ccccc1C=NNC(=O)C(C)Cn1cnc2ccccc21 (stereo not drawn) | nt | nt | nt | nt | nt | 1.4 | nt
O=C(COC(=O)c1cc(S(=O)(=O)N2CCc3ccccc3C2)ccc1Cl)NCc1ccco1 | 17.5 | 3.8 | 0.5 | 41.6* | 19.2 | 4.3 | 56.6*
COc1ccc(C=Nn2c(=O)[nH]c3c([nH]c4ccc(Cl)cc43)c2=O)cc1CN1CCCCC1 | nt | nt | nt | nt | nt | 6.2 | nt
COc1ccc(CNC(=O)Cn2cc([N+](=O)[O-])cn2)cc1 | -6.3 | -5.5 | -0.7 | 43.5* | -31.6 | 1.7 | -10.6
CC(=O)NC(c1ccccc1)c1cc(Cl)c2cccnc2c1O (stereo not drawn) | 11.1 | -10.8 | 0.3 | 16.4 | -4.3 | 3.4 | nt
COc1ccc(C(=O)Nc2nnc(Cc3ccc(OC)c(OC)c3)s2)c(OC)c1 | -3.3 | -7.3 | 1.2 | 12.2 | 6.9 | 2.8 | nt
O=C(O)c1ccc(Cl)c(S(=O)(=O)NCc2ccco2)c1 | 4.3 | -12.5 | 1.6 | 42.9* | -9.7 | -0.3 | -7.8
CC(C)=CCc1c(O)cc2c(c1O)C(=O)CC(c1ccccc1)O2 (stereo not drawn) | 6.1 | -10.8 | 2.3 | 41.6* | -13.8 | 1.8 | 14.3
O=C(NCc1csc(-c2cccs2)n1)c1ccccc1 | 3.1 | -8.5 | 0.1 | -137.3 | -13.8 | -8.5 | nt
O=C(NN=Cc1ccco1)c1cc(-c2cccs2)[nH]n1 | nt | nt | nt | nt | nt | 3.2 | nt
O=[N+]([O-])c1c(Nc2ccccc2O)cc(Cl)c2nonc12 | -5.3 | -4.5 | 3.9 | 41.9* | 11.7 | 12.2 | 12.5
COC(=O)c1[nH]cnc1C(=O)c1ccccc1 | 3.8 | -0.2 | 0.6 | 54.0* | -4.3 | -0.3 | 5.5
